Only some compounds are listed: those with a hit (about 3.7% of all), similar ones and a draw of the others.
procasp3 activ: procaspase-3 (human) activation | P42574 | recombinant procaspase-3 D3A, Ac-DEVD-pNA absorbance 405 nm | activation, % at 8.5 µM | 0.11% of 330,000 active | AID 463141;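 active = activation above the mean of all tested compounds plus 3 SD, cut at about 21% in these data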;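 note: 0% = DMSO alone and 100% = DMSO wells spiked with extra 5 µM PC-3 D3A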
Target sequence (P42574 whole entry D9A/D28A/D175A): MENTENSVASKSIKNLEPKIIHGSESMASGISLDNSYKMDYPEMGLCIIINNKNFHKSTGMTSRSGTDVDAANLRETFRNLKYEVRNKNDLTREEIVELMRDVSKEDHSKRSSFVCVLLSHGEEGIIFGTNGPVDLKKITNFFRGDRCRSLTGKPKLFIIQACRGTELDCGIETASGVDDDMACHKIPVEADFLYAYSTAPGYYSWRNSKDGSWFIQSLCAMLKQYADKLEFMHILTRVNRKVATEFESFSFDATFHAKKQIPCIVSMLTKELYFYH
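Test system: Procaspase-3 D3A mutant; medium: Zinc-free HEPES/NaCl buffer with 0.01% Triton X-100 at pH 7.4; reagent: DEVD-pNA substrate; doses: one concentration, 8.5 µM nominal, 0.8% DMSO; times: 1 h preincubation plus 2 h reaction at 25 °C; signal: Epi-absorbance at 405 nm of released p-nitroaniline, 0 and 120 min; replicates: singlicate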
procasp7 counter: activates human procaspase-7, counter-screen for procaspase-3 activators | recombinant procaspase-7, Ac-DEVD-pNA absorbance 405 nm; D23A/D198A/D206A triple mutant, cannot self-cleave; scale: DMSO 0, 5 µM enzyme 100 | activation, % at 8.5 µM | 0.093% of 330,000 active | AID 463210;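 active = percent activation above the screen-wide mean plus 3 SD, cut at about 25% in these data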
Target sequence (P55210 whole entry D23A/D198A/D206A): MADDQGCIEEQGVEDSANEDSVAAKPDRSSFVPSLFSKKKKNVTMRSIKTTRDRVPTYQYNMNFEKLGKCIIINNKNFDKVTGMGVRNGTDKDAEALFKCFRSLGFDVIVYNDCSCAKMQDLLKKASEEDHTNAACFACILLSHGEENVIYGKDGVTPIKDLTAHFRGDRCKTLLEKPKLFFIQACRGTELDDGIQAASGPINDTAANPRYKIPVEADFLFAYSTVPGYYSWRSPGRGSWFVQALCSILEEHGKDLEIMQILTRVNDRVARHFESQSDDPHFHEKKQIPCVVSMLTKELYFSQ
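Replicates: singlicate. Assay system: Procaspase-7 triple mutant (PC-7 D3A). Signal: 405 nm absorbance of p-nitroaniline. Times: 1 h preincubation, 2 h reaction. Buffer or medium: Zinc-free HEPES pH 7.4 with 300 mM NaCl, 0.01% Triton X-100. Also added: DEVD-pNA substrate. Benchmarks: DMSO wells as 0%, DMSO with 5 µM added PC-7 as 100%.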
aDG glyco act: alpha-DG glycosylation activation | activation, % at 10 µM | Pro5-aDG cells, alpha-DG glycosylation AlphaScreen (IIH6); 0% Pro5, 100% B10-LARGE cell signal | AID 624168 | 0.22% of 360,000 active;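 active = activation of at least 8% versus controls, or a plate z-score of at least 8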;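 note: Pro5 are CHO cells carrying HIG-tagged alpha-DG that lacks glycosylation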
GRIN3A LBD mod: NR3A (human) ligand-binding domain modulation; NR3A LBD differential scanning fluorimetry, Tm shift; 0% = protein alone, 100% = glycine-bound protein; Tm shift relative to glycine control, % at 25 µM; 2.5% of 340,000 active;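 active = melting temperature shift of at least 10% of the positive control shift, at one fixed dose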
MPTP inh: blocks calcium-induced mitochondrial swelling; isolated mouse mitochondria, Ca2+ swelling absorbance, 30 min; inhibition, % at 10 µM; 1.4% of 360,000 active;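 active = inhibition of 50% or more, scaled per plate between neutral and stimulator controls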;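 note: 0% = DMSO wells given calcium and 100% = 1 mM EGTA wells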
Rh123 counter: Rhodamine 123 counter-screen of mitochondrial pore hits; shares compounds with MPTP inh; isolated mitochondria, membrane potential, Rhodamine 123 fluorescence; inhibition, % at 10 µM; 78% of 5,000 active; in the data active = inhibition above about 22%;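 note: 0% = DMSO vehicle and 100% = positive control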
MPTP abs DR: dose response confirmation of mitochondrial permeability transition pore inhibitors | AID 651561 | shares compounds with MPTP inh | 58% of 780 active | isolated mitochondria swelling, absorbance | IC50, µM; in the data active = IC50 below about 20 µM
MPTP counter DR: active in counter-screen for permeability transition pore inhibitors; shares compounds with MPTP inh; 49% of 780 active; IC50, µM; isolated mitochondria counterscreen, fluorescence read-out; in the data active = IC50 below about 80 µM
* marks the source's active call; other numbers are inactive results; nt = no result shown.

SMILES	procasp3 activ	procasp7 counter	aDG glyco act	GRIN3A LBD mod	MPTP inh	Rh123 counter	others
Cc1cc(C(C)(C)C)ccc1OCCOCCN1CCCC1	-5	-4	1	-5	54*	4	MPTP abs DR=12*;MPTP counter DR=24*
CC(Sc1nnc(C(C)Oc2ccc(F)cc2)o1)C(=O)NCc1ccc2c(c1)OCO2 (configuration not stated)	nt	nt	0	nt	-2	nt
COc1ccc(Cl)cc1NC(=S)NCCc1ccc(F)cc1	nt	nt	0	7	7	nt
Nc1cc(OCc2ccccc2)ccc1OCc1ccccc1	nt	nt	0	3	1	nt
CC1C(=O)N(Cc2cn(Cc3ccco3)nn2)CCS(=O)(=O)N1Cc1ccc(-c2ccc(F)cc2)cc1 (configuration not stated)	nt	nt	0	nt	0	nt
CCN(CC)S(=O)(=O)c1cccc(NC(=O)CSc2nc3ccccc3[nH]2)c1	5	11	1	-4	65*	33*
CC(OC(=O)CCc1nc2ccccc2c(=O)[nH]1)C(=O)c1ccc(C(C)(C)C)cc1 (configuration not stated)	0	-10	0	-3	96*	86*
CC(C)(C)c1ccc(C(=O)N2CCN(c3nc4ccccc4o3)CC2)cc1	-10	-4	1	-2	52*	44*
COC(=O)c1ccc(N2CCN(S(=O)(=O)c3ccc4ccccc4c3)CC2)c([N+](=O)[O-])c1	12	12	1	3	72*	57*
N#CCC(=O)N/N=C/c1ccc(N2N=C(c3ccccc3)CC2c2ccccc2)cc1 (configuration not stated)	-55	-37	0	7	2	nt
COC(=O)c1ccccc1COc1cccn2c(N(C)CC3CC3)c(C)nc12	nt	nt	1	nt	67*	97*
CC1(Cc2ccccc2Cl)C(=O)Nc2ccc(OC(F)(F)F)cc21 (configuration not stated)	nt	nt	0	nt	2	nt
O=C(CN1C(=O)NC2(CCCC2)C1=O)NNC(=O)c1ccc(Br)cc1	-1	1	0	1	0	nt
COc1cc(C)ccc1OCC(=O)OCC(=O)NCC1CCCCC1	-1	1	0	1	0	nt
CCN(CC)S(=O)(=O)c1ccc(NC(=S)Nc2ccccc2)cc1	-1	-7	0	1	5	nt
Nc1ccc(CSc2ccc(Cl)cc2)c(Cl)c1	nt	nt	0	-2	-1	nt
COc1ccc(CN(C)CCCn2ccc(NC(=O)OCc3ccccc3)nc2=O)cc1OC	nt	nt	0	nt	-2	nt
O=C(NC(NNc1ccc([N+](=O)[O-])cc1)(C(F)(F)F)C(F)(F)F)c1ccc(Cl)cc1	-5	-6	0	1	98*	78*
COc1ccc(/C(C)=N\NS(C)(=O)=O)c(OC)c1	-4	3	0	-4	-1	nt
O=C(NNc1c2ccccc2nc2ccccc12)c1ccccc1O	-10	-18	0	18*	87*	43*
Cc1csc(=O)n1CCC(=O)OCC(=O)NNC(=O)c1ccc(Cl)cc1	nt	nt	0	-1	-1	nt
CCCSc1nnc(NC(=O)c2sc3nc(-c4cccs4)ccc3c2N)s1	-4	-13	0	6	76*	32*
Cc1cc(=O)[nH]c(SCC(=O)Nc2ccc(Br)cc2)c1C#N	2	9	0	3	96*	90*
CCOCCn1c(C)c(C(=O)OCC)c2cc(O)c3ccccc3c21	5	5	1	3	0	nt
COc1ccccc1-c1ccc([C@@H]2C[C@H]3[C@H](CON3C)CN2C(=O)c2ccc(-c3ccccc3)cc2)cc1	nt	nt	0	nt	-1	nt
SMILES	procasp3 activ	procasp7 counter	aDG glyco act	GRIN3A LBD mod	MPTP inh	Rh123 counter	others
COC(=O)/C=C1\OCc2ccc(C)cc21	nt	nt	0	nt	0	nt
O=C(NCc1cccnc1)Nc1cc(Cl)cc(Cl)c1	-1	1	0	-3	85*	86*
O=C(Nc1ccc([N+](=O)[O-])cc1)Nc1ccc2c(c1)OCCO2	5	6	1	21*	95*	90*
N=c1c(-c2nc3ccccc3[nH]2)cc(C(=O)c2cccs2)nn1-c1ccccc1	10	-4	0	-15	91*	39*
COc1ccc(Cl)cc1C(=O)Nn1c(-c2cccs2)nc2ccccc2c1=O	-1	-2	0	-2	5	nt
Cc1cc(C)cc(NS(=O)(=O)CCCS(=O)(=O)Nc2cc(C)cc(C)c2)c1	nt	nt	0	4	3	nt
Cc1ccc(C)c(NC(=S)NCCSc2ccc(Cl)cc2)c1	8	1	0	-5	76*	90*
Cc1cc(Nc2ccccc2)nn1C(=O)c1ccc(Cl)cc1	3	6	0	0	13	nt
Cc1ccc(-c2cc(C(=O)NCCCN3CCOCC3)c3ccc(Cl)c(C)c3n2)cc1	4	-6	1	-15	1	nt
S=C(NCc1cccnc1)Nc1cc(Cl)cc(Cl)c1	-12	-8	0	1	82*	82*
CC(C)(C)C1CCc2c(sc(NC(=O)CSc3ncn[nH]3)c2C#N)C1 (configuration not stated)	-4	6	3	2	52*	66*
CCCN(C(=O)CCOc1ccc(C(C)(C)C)cc1)c1c(N)n(Cc2ccccc2)c(=O)[nH]c1=O	3	5	0	-1	-1	nt
O=[N+]([O-])c1cc(CS(=O)(=O)Oc2ccc(Cl)cc2)c(O)c([N+](=O)[O-])c1	-5	10	0	-4	74*	59*
Cn1nc(C(F)(F)F)c2cc(C(=O)Nc3ccc(F)c(Cl)c3)sc21	-1	3	0	-3	89*	76*
C[C@@H]1CN([C@@H](C)CO)C(=O)CCCn2nncc2CO[C@H]1CN(C)Cc1ccccc1	nt	nt	0	nt	-1	nt
Cc1nnsc1SCCNC(=O)Nc1ccc(Cl)cc1	3	9	1	28*	88*	90*

From PubChem BioAssay
